Laboratory results: paper PMC7496803 (Chemistry (Weinheim an Der Bergstrasse, Germany), 2020)

How the values were obtained:
HeLa cells = test: Phototoxicity, resazurin cell viability assay after 525 nm irradiation; assay type: cell-based
Procedure, shortened: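 HeLa, 2×10^4 per well in DMEM (2.5 % FBS), 21 h before dosing. Turn-off or turn-on peptide photosensitizers in water/12.5 % MeCN, 4.00–0.03 μm final, triplicate, 2 h. Irradiated at 525 nm by LED array, 69.4±0.6 W m−2 for 160 s, then 18 h. Resazurin fluorescence viability; IC50 by four-parameter variable-slope log(inhibitor)–response fit; untreated and vehicle controls; ≥2 independent experiments.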

PC-3 cells = test: Phototoxicity, resazurin cell viability assay after 525 nm irradiation; assay type: cell-based
[1] = in MeOH; cited from earlier work

CCCCCCCCCCCCCCCC(=O)NCCCC[C@H](NC(=O)[C@H](CSCC(=O)NCc1cn(CCOc2ccc(C3=C4C(C)=C(I)C(C)=[N+]4[B-](F)(F)n4c(C)c(I)c(C)c43)cc2)nn1)NC(=O)c1ccc(-c2nnc(C)c3c2CCC(O)CCC3)cc1)C(=O)N[C@@H](CCCNC(=N)N)C(=O)N[C@@H](CCCNC(=N)N)C(=O)N[C@@H](CCCNC(=N)N)C(=O)N[C@@H](CCCNC(=N)N)C(N)=O (stereo partly shown) [6ON, [TCO:Tz]‐C(2I‐BODIPY)‐K(PA)RRRR‐CONH2]
phototoxicity variation turn-off/turn-on (IC50 6OFF / IC50 6ON) (HeLa cells): 3.8 fold
OFF/ON ratio (IC50 6OFF / IC50 6ON) (PC-3 cells): 3.3 fold

O=C([O-])c1c(Cl)c(Cl)c(Cl)c(Cl)c1-c1c2cc(I)c(=O)c(I)c-2oc2c(I)c([O-])c(I)cc12.[Na+].[Na+] [rose bengal]
Φ Δ of the reference photosensitizers [1]: 0.76

Erythrosine B
Φ Δ of the reference photosensitizers [1]: 0.6
